The nature of test [1]: inhibitors of TNFa-induced NFkB p65 translocation, primary screen, imaging, HUVEC, MLSMR starter and 10KST1 sets (AID 438;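 active means inhibition above 20% together with a positive visual image hit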;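 further: compound added about 3h40 before a 20 min TNFalpha stimulation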;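 on inhibition: signal is the nuclear over cytoplasmic p65 intensity ratio per well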). As to conditions: HUVEC TNFa-induced p65 nuclear translocation; cell count: measured here: nuclei count (cytotoxicity indicator), at 2.08 µM; inhibition: at 2 µM, stronger effect = higher value, 0% TNFa-plus-vehicle, 100% no-TNFa wells.
Test [2] in a line: endothelial E-selectin expression blockers – imaging, HUVEC, immunofluorescence, MLSMR starter and 10KST1 sets, primary screen (AID 487;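 active means visually confirmed hit in the image check and inhibition above 20%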;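 on inhibition: signal is fraction of cell area covered by stained E-selectin grains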;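 on nuclei count: 100% = median nuclei count of all wells on the same plate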). The conditions noted are these: HUVEC TNFalpha-induced E-selectin immunofluorescence imaging, at 2 µM; inhibition: stronger effect = higher value; nuclei count: measured here: cell number, toxicity.
Test [3] can be described thus: Primary imaging screen for DUSP6 inhibitors that restore phospho-Erk in transfected HeLa cells, chemical complementation (AID 609;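 active means compounds giving at least 50% inhibition in the cell-based MKP-3 phosphatase rescue imaging test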;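 on inhibition: phospho-Erk level distribution per well compared with pooled transfected vehicle control wells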). The conditions noted are these: HeLa MKP-3 transfected, phospho-Erk imaging KS statistic, at 10 µM, cells stimulated with TPA for 15 min.
The target in test [4] is Dual specificity protein phosphatase 6 (Homo sapiens) (UniProt Q16828). The test is described as above. The conditions noted are these: HeLa MKP-3 transfected, phospho-Erk imaging KS statistic; at 10 µM; stronger effect = higher value; cells stimulated with TPA for 15 min.
Test [5] addresses Voltage-gated potassium channel subunit beta-2 (Rattus norvegicus) (UniProt P62483). The test can be described thus: inhibitors of rat Kvbeta2 reductase activity – biochemical, NADPH fluorescence, primary screen (AID 622;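 active means fluorescence slope higher than the sample average by over 3 SD, cut at about -0.22 in these data, passing the limit was not always enough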;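 further: slope of raw intensity against log time taken from 70 to 1610 s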). As to conditions: recombinant KvBeta, 4-cyanobenzaldehyde reduction, at 10 µM, stronger effect = higher value.
Test [6] shares this target. The test can be described thus: enhancers of rat Kvbeta2 NADPH turnover – biochemical, NADPH fluorescence, primary screen (AID 623;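 active means NADPH fluorescence slope more negative than the mean of all samples by about 3 SD, 99.7% confidence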;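 further: fluorescence intensity change per second fitted from 20 to 320 s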). As to conditions: Recombinant KvBeta, NADPH fluorescence decrease slope, 10 min; at 10 µM; stronger effect = lower value.
In test [7] the target is Muscarinic acetylcholine receptor M4 (Homo sapiens) (UniProt P08173). Nature of the test: M4-linked GIRK flux change, two-sided – cell-based, HEK293 M4/GIRK, thallium flux, BTC-AM, M4 allosteric agonist project, primary screen (AID 625).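 Further: thallium influx through GIRK channels coupled to M4 in HEK293 cells with BTC-AM dye.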 As to conditions: at 10 µM, actives lie on both sides. The procedure, abridged:
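Assay system: HEK293 cells with M4 receptor and GIRK channels / Controls: carbachol and DMSO controls / Schedule: 1 h dye loading, 2 min kinetic read / Technique: kinetic fluorescence with BTC-AM dye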

Test [8] can be described thus: inhibitors of larval lipid processing in zebrafish, primary screen, whole organism, PED6 fluorescence, gall bladder and intestine (AID 686;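 active means a full or partial loss of lipid-probe fluorescence in the fish gall bladder, intestine or both, judged by eye; inactive means no fluorescence loss, or compound toxic to the fish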;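 further: signal comes from phospholipase A2 cleavage of quenched PED6 carried via bile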). As to conditions: Zebrafish larvae PED6 lipid processing, fluorescence scoring; screened at 20 µM (by protocol). Summed up: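 Doses: 20 µM single dose. Test system: live zebrafish larvae aged 5-7 days, whole organism. Quantity: five larvae per well. Measured by: By-eye fluorescence microscopy. Reagent: ingested quenched lipid PED6 at 100 nM. Read-out: visual per-well fluorescence inhibition score. Times: overnight exposure of larvae to compound plus PED6.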

Test [9] in a line: loss of swimming-algae plug formation – whole organism, Chlamydomonas reinhardtii, WT vs cilia-less mutant, absorbance, 96-well, primary screen (AID 463189;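 active means inhibition at or above 50% relative to wild type and mutant plate controls; inactive means inhibition below 50%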;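 further: 0% = wild type cc124 cells in DMSO and 100% = ciliumless bld1 mutant cells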). As to conditions: Chlamydomonas reinhardtii gravitaxis, OD600 absorbance, 2 days; at 10 µM; stronger effect = higher value.
[10] abbreviates: measured here: cell density z-score.
The mark [11] stands for this setting: measured here: nuclear c-Myc green intensity z-score.
The mark [12] stands for this setting: measured here: nuclear pErk red intensity z-score, stronger effect = higher value.

The source made the active and inactive calls.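 How the source made its calls, unless noted: active means fluorescence slope after compound addition differing from the mean of all tested samples at 99.7% confidence, mostly higher but some lower; inactive means the rest.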

Voltage-gated potassium channel subunit beta-2 (Rattus norvegicus), sequence (P62483 whole entry, looked up): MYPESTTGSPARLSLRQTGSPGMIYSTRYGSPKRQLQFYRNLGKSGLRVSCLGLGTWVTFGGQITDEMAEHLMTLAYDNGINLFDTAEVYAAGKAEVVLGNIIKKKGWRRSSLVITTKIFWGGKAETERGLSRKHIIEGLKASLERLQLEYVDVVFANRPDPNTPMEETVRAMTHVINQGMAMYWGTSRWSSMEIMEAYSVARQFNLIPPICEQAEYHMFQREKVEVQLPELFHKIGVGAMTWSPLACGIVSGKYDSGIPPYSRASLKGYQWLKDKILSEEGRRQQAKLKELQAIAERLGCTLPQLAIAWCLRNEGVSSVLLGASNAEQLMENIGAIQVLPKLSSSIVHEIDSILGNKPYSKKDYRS
Dual specificity protein phosphatase 6 (Homo sapiens), sequence (Q16828 whole entry, looked up): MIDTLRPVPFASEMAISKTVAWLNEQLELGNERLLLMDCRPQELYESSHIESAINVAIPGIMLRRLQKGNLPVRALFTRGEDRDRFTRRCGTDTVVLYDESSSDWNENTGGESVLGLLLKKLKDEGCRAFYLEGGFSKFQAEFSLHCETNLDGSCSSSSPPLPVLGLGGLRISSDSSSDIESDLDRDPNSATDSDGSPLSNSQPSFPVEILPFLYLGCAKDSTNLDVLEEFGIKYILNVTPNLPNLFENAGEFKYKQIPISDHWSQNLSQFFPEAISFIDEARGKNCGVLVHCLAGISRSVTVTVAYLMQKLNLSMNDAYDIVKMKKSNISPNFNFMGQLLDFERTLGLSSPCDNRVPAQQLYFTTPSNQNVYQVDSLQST
Muscarinic acetylcholine receptor M4 (Homo sapiens), sequence (P08173 whole entry, looked up): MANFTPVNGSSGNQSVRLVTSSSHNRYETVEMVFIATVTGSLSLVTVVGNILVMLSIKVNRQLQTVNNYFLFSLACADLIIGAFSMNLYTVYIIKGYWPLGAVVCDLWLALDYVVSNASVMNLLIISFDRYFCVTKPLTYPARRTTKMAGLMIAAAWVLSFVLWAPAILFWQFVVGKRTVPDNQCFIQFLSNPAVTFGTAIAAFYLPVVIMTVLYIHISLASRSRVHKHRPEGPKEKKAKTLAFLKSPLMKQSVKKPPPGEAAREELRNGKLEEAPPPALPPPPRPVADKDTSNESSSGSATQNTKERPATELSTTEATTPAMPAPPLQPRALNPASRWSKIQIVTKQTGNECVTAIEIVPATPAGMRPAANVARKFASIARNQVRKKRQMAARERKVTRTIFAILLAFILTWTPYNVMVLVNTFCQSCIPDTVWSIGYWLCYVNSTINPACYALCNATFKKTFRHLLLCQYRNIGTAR

As a reminder, the inhibition is the drop in the measured response relative to a control, in per cent. Consider `COc1ccc(C2C=C(c3ccc(C)cc3)Nc3ncnn32)cc1` (centres undefined), for which the cell count in test [1] was 538. Also, the inhibition in test [1] is 0.8% (inactive); in [2] it was 22.6% (inactive); in [4] it was -3.97% (inactive); in test [9] it was 2.98% (inactive). The same compound yielded a nuclei count in test [2] of 156%. Also, the z-score in [3] (setting [10]) was -1.85; in test [3] (setting [11]) it was 1.16; in [3] (setting [12]), 0.377. In addition, the fluorescence slope in [5] was -0.0165 (inactive); in test [7], 0.00462 (inactive). For the same compound, the NADPH fluorescence slope in [6] is -1.6e-05 (inactive). Also, the call in test [8] was inactive.

Regarding `Cc1c(C2CC(=O)N(c3ccccc3)C2=O)[nH]n(-c2ccccc2)c1=O` (centres undefined), the cell count in test [1] came to 618. Besides, the inhibition is 4.4% (inactive) in test [1], -97.6% (inactive) in test [2], -7.86% (inactive) in [4] and 6.43% (inactive) in [9]. This compound displayed a nuclei count in test [2] of 143%. Also, the z-score in [3] (setting [10]) is -1.05; in test [3] (setting [11]) it was 0.971; in test [3] (setting [12]), 0.084. Further, the values for the fluorescence slope in test [5] and in [7] were -0.488 (inactive) and 0.00493 (inactive), respectively. The NADPH fluorescence slope in test [6] is -5.3e-05 (inactive). The compound was called inactive in [8].

In the case of `CCOC(=O)c1[nH]c2cc3c(cc2c1NC(=O)CN1CC(C)CC(C)C1)OCO3` (centres undefined), in test [1], the cell count was determined as 527. For the same compound, the inhibition was 1.2% (inactive) in [1], 5.3% (inactive) in [2], 9.91% (inactive) in test [4] and -3.44% (inactive) in test [9]. The nuclei count in [2] was found to be 167%. Further, the z-score was 0.5 in test [3] (setting [10]), -1.18 in test [3] (setting [11]) and -0.714 in test [3] (setting [12]). Besides, the fluorescence slope in [5] was -0.329 (inactive); in [7], 0.00584 (inactive). Besides, in test [6], the NADPH fluorescence slope was -8.9e-06 (inactive). For the same compound, in test [8], the compound was classed as inactive.

Take `O=C(CN1C(=O)c2ccccc2C1=O)OCN1C(=O)c2ccccc2C1=O`: the cell count in test [1] was determined as 494. Moreover, the inhibition was -4.5% (inactive) in test [1], -52.7% (inactive) in [2], 3.97% (inactive) in [4] and -6.56% (inactive) in test [9]. Moreover, in test [2], the nuclei count was determined as 125%. For the same compound, the results for the z-score in test [3] (setting [10]), in test [3] (setting [11]) and in test [3] (setting [12]) were 0.289, 0.0514 and -0.238, respectively. Further, the results for the fluorescence slope in test [5] and in [7] were -0.348 (inactive) and 0.00658 (inactive), respectively. In test [6], the NADPH fluorescence slope was -2.7e-06 (inactive). For the same compound, the result in [8] was inactive.

With `CC(C)c1ccc(O)c(N)c1`, the cell count in test [1] turned out to be 660. The inhibition in [1] is -20.9% (inactive); in test [2] it was -16.4% (inactive); in [4], 22.1% (inactive); in test [9], 11.1% (inactive). The nuclei count in [2] is 180%. Also, the z-score in [3] (setting [10]) was 1.39; in test [3] (setting [11]), -1.5; in test [3] (setting [12]) it was 0.0534. Moreover, the fluorescence slope was -0.527 (inactive) in [5] and 0.00607 (inactive) in [7]. The NADPH fluorescence slope in [6] was -1.2e-05 (inactive). Also, in [8], the compound was called inactive.

Turning to `c1ccc(-n2c(Cc3cccnc3)nc3cnccc32)cc1`, in test [1], the cell count is 581. Besides, the inhibition in test [1] was -2.4% (inactive); in test [2], 48.6% (inactive); in test [4], -6.48% (inactive); in [9], 1.93% (inactive). For the same compound, in test [2], the nuclei count turned out to be 107%. In addition, the values for the z-score in [3] (setting [10]), in test [3] (setting [11]) and in test [3] (setting [12]) were -0.422, -1.1 and -1.28, respectively. The results for the fluorescence slope in test [5] and in test [7] were -0.468 (inactive) and 0.00562 (inactive), respectively. Moreover, the NADPH fluorescence slope in test [6] is -5.8e-05 (inactive). For the same compound, the compound was classed as inactive in test [8].

On to `Cc1ccc(-n2[nH]c(C)c(C=Nc3cc(C)ccn3)c2=O)cc1`, for which the cell count in [1] worked out at 512. For the same compound, the inhibition in test [1] is 3% (inactive); in test [2], 4.6% (inactive); in test [4], -13.3% (inactive); in [9], 51.3% (active). Also, the nuclei count in test [2] was determined as 87.7%. In addition, the z-score in [3] (setting [10]) is -0.346; in test [3] (setting [11]), -0.03; in test [3] (setting [12]) it was 0.605. For the same compound, the fluorescence slope is -0.459 (inactive) in test [5] and 0.0056 (inactive) in [7]. The NADPH fluorescence slope in [6] was -3.6e-05 (inactive). Further, the outcome in [8] was inactive.

`NC(=O)C1CCN(C2OC(=O)c3ccccc32)CC1` (centres undefined): the cell count in test [1] is 399. Moreover, the inhibition in test [1] was -1.7% (inactive); in test [2] it was -148% (inactive); in test [4] it was 5.65% (inactive); in test [9], 33.2% (inactive). Further, the nuclei count in test [2] stood at 160%. The z-score was 0.349 in test [3] (setting [10]), 0.288 in test [3] (setting [11]) and -0.804 in [3] (setting [12]). Further, the results for the fluorescence slope in test [5] and in test [7] were -0.447 (inactive) and 0.0046 (inactive), respectively. Further, the NADPH fluorescence slope in test [6] was -8.4e-05 (inactive). The compound was called inactive in [8].

For `O=C(CN1CCc2[nH]c3ccccc3c2C1)N1CCCCC1`, the cell count in test [1] came out at 538. Also, the inhibition in test [1] is 3.2% (inactive); in [2], -91.5% (inactive); in test [4], 3.42% (inactive); in test [9], -5.72% (inactive). This compound yielded a nuclei count in test [2] of 124%. The values for the z-score in test [3] (setting [10]), in [3] (setting [11]) and in test [3] (setting [12]) were -1.09, -0.293 and -0.987, respectively. The values for the fluorescence slope in test [5] and in test [7] were -0.446 (inactive) and 0.00512 (inactive), respectively. In addition, the NADPH fluorescence slope in test [6] was -8.6e-05 (inactive). Further, the compound was called inactive in test [8].

On to `Cc1nnc(N2CCCCC2)c2ccccc12`, for which the cell count in test [1] stood at 511. Moreover, the inhibition in test [1] was -5.6% (inactive); in test [2], 59.4% (inactive); in [4] it was 18.4% (inactive); in [9] it was 47.9% (inactive). In test [2], this compound registered a nuclei count of 87%. For the same compound, the figures for the z-score in [3] (setting [10]), in [3] (setting [11]) and in [3] (setting [12]) were -2.8, 0.768 and 0.176, respectively. The fluorescence slope in test [5] was -0.507 (inactive); in test [7] it was 0.0054 (inactive). Moreover, the NADPH fluorescence slope in test [6] is -9.4e-06 (inactive). For the same compound, in test [8], the compound was classed as inactive.

On to `Cc1ccc(-c2n[nH]c(=O)c3ccccc23)cc1S(=O)(=O)NCCN1CCOCC1`, for which, in [1], the cell count is 449. The inhibition in test [1] is -1.8% (inactive); in [2], -80.2% (inactive); in test [4], -3.95% (inactive); in [9] it was 19.7% (inactive). In [2], this compound displayed a nuclei count of 160%. In addition, the z-score is -0.696 in [3] (setting [10]), 0.423 in [3] (setting [11]) and 0.442 in test [3] (setting [12]). Moreover, the fluorescence slope in test [5] was -0.41 (inactive); in [7], 0.00462 (inactive). For the same compound, the NADPH fluorescence slope in test [6] is -4.4e-05 (inactive). In [8], the result was inactive.

In the case of `O=C(O)c1cc2cccc(S(=O)(=O)N3CCOCC3)c2cc1O`, the cell count in [1] came to 655. Also, the inhibition in test [1] is -1.8% (inactive); in test [2] it was -122% (inactive); in [4], -9.66% (inactive); in test [9], -7.07% (inactive). The same compound displayed a nuclei count in test [2] of 164%. For the same compound, the z-score in test [3] (setting [10]) was -0.358; in [3] (setting [11]), 0.0278; in test [3] (setting [12]), -2.77. In addition, the fluorescence slope in test [5] was -0.0405 (active); in test [7], 0.00567 (inactive). For the same compound, the NADPH fluorescence slope in [6] was -1e-05 (inactive). The compound was classed as inactive in test [8].

For the compound `CC1(C)CC(=O)C2=C(C1)OC(N)=C(C#N)C2C1C=CCCC1` (centres undefined), the cell count in test [1] came to 725. Further, the inhibition in [1] is -1.5% (inactive); in test [2], -74.9% (inactive); in test [4], 7.83% (inactive); in test [9] it was 9.73% (inactive). The same compound gave a nuclei count in test [2] of 173%. Moreover, the z-score in [3] (setting [10]) was -0.465; in test [3] (setting [11]), 0.0637; in [3] (setting [12]), 1.38. The results for the fluorescence slope in test [5] and in [7] were -0.43 (inactive) and 0.00473 (inactive), respectively. Besides, the NADPH fluorescence slope in [6] is -5.1e-05 (inactive). Also, in test [8], the outcome was inactive.
